Laboratory results published in the RNAGym collection of RNA variant scans (doi:10.1126/science.aae0568).
This sample holds only a part of the variants without activity.

B1: tRNA (parent)
chain: GUUCCGUUGGCGUAAUGGUAACGCGUCUCCCUCCUAAGGAGAAGACUGCGGGUUCGAGUCCCGUACGGAACG

Variants of: B1
Assay: yeast fitness relative to wild type (ratio to wild type); higher = fitter; tRNA-Arg(CCU), competitive growth, 37 C, YPD
Method in brief: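 A pool of Saccharomyces cerevisiae strains, each with a tRNA-Arg(CCU) gene variant at the native genomic locus, was competed in YPD at 37°C for 24 hours across six parallel replicates. The variants had been chemically synthesised at a 3% per-site mutation rate over 69 sites, and gene amplicons before and after competition were read by 100-nucleotide paired-end sequencing. Darwinian fitness relative to wild type rested on changes in genotype frequencies. Genotypes required ≥ 100 starting reads, and estimates < 0.5 were set to 0.5.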

Variant | yeast fitness
GUUCCGUUGGCGUAAUGGUAACGCCUCUCCCUCCUAAGGAGAAGCCUGCGGGUUCGAGUCCCGUACGGAACG [G25C A45C] | 1.06
GUUCCGUUGGCGUAAUGGAAACGCGUCUCCCUCCUAAGGAGCAGACUGCGGGUUCGAGUCCCGUACGGAACG [U19A A42C] | 0.862
GUUCCGUUGGCGUAAUGGUAACGCGUCUCCCUGCUAUGGCGAAGACUGCGGGUUCGAGUCCCGUACGGAACG [C33G A37U A40C] | ≤ 0.5
GUUCCGCUGGCGUAAUGGUAACGCGUCUCUCUCAUAAGGAGAAGACUGCGGCUUCGAGUCCCGUACGGAACG [U7C C30U C34A G52C] | ≤ 0.5
GUUCCGUUGGCGUAAAGGUAACGCGUCUCCCUCCUAAGAAGGAGACUGCGGGUUAGAGUCCUGUACGGAACG [U16A G39A A42G C55A C62U] | ≤ 0.5
GUUCCGUUGGCGUCAAGGUAACGCGUGUCCCUCCUAAGGAGAAGACUGCGGGUUUGAGUCCCGUACGGAACG [A14C U16A C27G C55U] | 0.539
GUUCCGUUGGCGUCAUGGUAACGCGACUCCCUCUUAAGGAGAAGACUGCGGGUUGGAGUCCCGUACGAAACG [A14C U26A C34U C55G G68A] | ≤ 0.5
GUUCCGUUGGCGUAUUGGAGACGCGUCUCCCUCCUAAGGUGAUGACUGCGGGUUCGAGUGCUGUACGGGACG [A15U U19A A20G A40U A43U C60G C62U A69G] | ≤ 0.5
GUUUCGUUGGCGUACUGGUAACGCGUCUCCCUCCUAAGGAGAAGACUGCGGGUUCGAGUCCCCUACGGAACG [C4U A15C G63C] | 0.556
GUUCCGUUGGCGUAAUGGUAACGCGUCUCCCUCCUAAGGAGAAGACUGCGGGUUCGCAUCCCGUACGGAACG [A57C G58A] | 0.696
GUUCCGUUGGCGUAAUGGUAACGCAUCUCCCUCCUAAGGUGCAGUCCGCGGGUUCGAGUCCCGUGCGGAACG [G25A A40U A42C A45U U47C A65G] | 0.664
GUUCCGUUGGCGUAAUGGUAACGCGUCUUCCUCCUAGGGAGAAGACUACGGGUUCGAGUCCCGUACGCUACG [C29U A37G G48A G68C A69U] | 0.662
GAUCCGUUGGCGUAAUGGUAGCGCGUCUGCCUCCUAAGGAGAAGACUGAGGGUUCGAGUCCCGUACAGAACG [U2A A21G C29G C49A G67A] | ≤ 0.5
GUUCCGUUGACGUAAUGGUAACGCGUCUCCCUCCUAAGGAGAAGACUGCGGGAUCGAAUCCCGUACGUAACG [G10A U53A G58A G68U] | ≤ 0.5
GUUCCGUUGGCGUAAUGGUAACGCGUCUCCCUCCUAAGGAGAAGACUGCGGGUUCGAGUCUCGUACGGACCG [C61U A70C] | 0.939
GUUCCGUUGGCGUAAUGGUCACGCGUCUUCCUCCUAGGGAGAAGACUGCGGGUUCGAGUCCCGUACGGAACG [A20C C29U A37G] | 0.753
GUUCCGUUGGCGUAAUGGUAACGCGUCUCCCUCCUAAAGAGAGGACUGCGGGUUCGAGUCCCGUACGGCACG [G38A A43G A69C] | ≤ 0.5
GUCCCGUUGGCGUUAUGGUCACGCGUCUCGCUCCUAAGGAGAAGACUGCGGGUUCGAAUCCCGUGCGGAACG [U3C A14U A20C C30G G58A A65G] | ≤ 0.5
GUUCCGUAGGCGUAAUGGUAACACGUCUCUCUCCCAAGGAGAAGACUGCGGGUUCGAGUCCCGUACGGAACG [U8A G23A C30U U35C] | ≤ 0.5

Variant | yeast fitness
GUUCCGUUGGCGUACUGGUAACGCGUCUCCCUCCUAAGGGGAAGACUGCGGGUUCGAGUCCCGUACGGAACG [A15C A40G] | 0.729
GUUCCGUUGGCGUAAUGGUACCGCGUUUCCCUCCUAAGGAGAAGACUGCGGGUUCGUGUCCGGUAUGGAACG [A21C C27U A57U C62G C66U] | ≤ 0.5
GUUCCGUUGGCGUAGUGGUAACGCAUCUCCCUCCUAAGGAGAAGACUGUGGGUUCGAGUCCCGUUCGGAACG [A15G G25A C49U A65U] | 0.58
GUUCGGUUGGCGUAAUGGUAACGCGUCUCCCUCCUAAGGAGAGGACUGCGGGUUCGAGUCCCGUACGGAACG [C5G A43G] | 0.746
GUUCCGUUGGCCUAAUGGUAACGCGUCUCCCUCAUAAGGAGAACACUGCGGGUUCGAGUCCCGUACGGAACG [G12C C34A G44C] | ≤ 0.5
GUUCCGUUGGCGUACUGAUAACGGGUCUCCCUCCUAAGGAGAAGACUGCGGGUUCGAGUCCCGUACGGAACG [A15C G18A C24G] | ≤ 0.5
GUUCCGUGGGCGUAAUGGAAACGCGUCUCCCUCCUAAGGAGAAGACUGCGGGUACGUGUCCCGUACGCAACG [U8G U19A U54A A57U G68C] | ≤ 0.5
GUUCCGUUGACGUAUUGGUAACGCGUCUCCCUCCUAAGGAGAAGACUGCGGGUUCGAGUCCCGUACGGAGCG [G10A A15U A70G] | ≤ 0.5
GUUCCGUUGGCGUACUGGUAACGCGUGUCUCUCCUAAGGAGAAGAAUGCGGGUUCGAGUCCCGUACGGAUCG [A15C C27G C30U C46A A70U] | ≤ 0.5
GUUCCGUUGGCGUAAUGAUAACGCGUCUCCCUCCUAAGGAGAAGACUGAGGGUUCGAGUCCCGUACGGAACG [G18A C49A] | 0.606
GUUCCGUUGGUGUAAUGGUACCGCGUCUCCCUCCUCAGGAGAAGACUGCGGGUUCGAGUCCCGUACGGAUCG [C11U A21C A36C A70U] | ≤ 0.5
GUUCCGUUGGCGUAAUGGUAACGCGUCUCCCUCCUAAGGUGAAGACUGCGGGUUCGAGUCCCGUUCGGAACG [A40U A65U] | 0.868
GCUCCGUUGGGGUAAUGGUAACGCGUUUCCCUCCUAAGGAGAAGAGUGCGGGUUCGAGUCCCGUACGGAACG [U2C C11G C27U C46G] | 0.606
GUUCGGUUGGCGUAAUGGUAACGCGUCUCCCUCCAAAGGAGAAGACUGCGGGUUCGAGUCCCCUACGGAACG [C5G U35A G63C] | ≤ 0.5
GUUCCGUUGGCGUAAUGGUAACGCGUCUCCCUCCUAAGGAGAAGAGUGAGGGUUCGAGUCCCGUACGGUACG [C46G C49A A69U] | 0.549
GUUCCGUUGGCAUGAUGGUAACGCGUGUCCCUCGUAUGGAGAAGACUGCGGGUUCGAGUCCCGAACGGAACG [G12A A14G C27G C34G A37U U64A] | ≤ 0.5
GCUCCGUUGGCGUACUGGCAAGGCGUCUCCCUCUUAAGCAGAAGACUGCGGGUUCGAGUCCUGUCCGGAACG [U2C A15C U19C C22G C34U G39C C62U A65C] | ≤ 0.5
GUUCCCUUGGCAUAAUGGUAACGCGUCUCCCUCCUACGGAGAAGACUGCGAGCUCGAGUCCAGUACGGAACG [G6C G12A A37C G51A U53C C62A] | ≤ 0.5
